Five compounds from ChEMBL document CHEMBL4371012, “Development of Macrocyclic Peptides Containing Epoxyketone with Oral Availability as Proteasome Inhibitors” (J Med Chem, 2018) can be followed below.

By IC50 is commonly meant the concentration that gives 50% inhibition. Broadly, the Tmax is the time at which the peak concentration occurs. One may read the bioavailability as dose-corrected exposure relative to a reference, in per cent. Higher therefore signals much systemic uptake. One may read the Cmax as the peak of the concentration-time curve. By half-life is commonly meant the time in which the quantity being followed falls by half. Low values mean rapid decline, high ones slow decline. The term clearance denotes the rate of elimination divided by the concentration. Low values mean inefficient removal, high ones efficient removal. As usually defined, the AUC(0-t) is exposure summed from dosing to a finite time, without extrapolation to infinity. A higher AUC(0-t) goes with more exposure. The term efflux ratio denotes a quotient of directional permeabilities that is used to spot active efflux. One may read the Papp B→A as the apparent permeability from the basolateral to the apical side of a cell layer. For orientation: Papp A→B means how fast a substance crosses the layer from the apical side.

The source made the active and inactive calls. The calls are words filed in the database; no cut-off is given here.

The test system of series [1] is RPMI-8226. As to the kind of experiment: Antiproliferative activity against human RPMI8226 cells after 72 hrs by MTS assay. It counts as functional, cell-based. The following applies: RPMI-8226, 72 h. In general terms: Formazan colour is commonly taken as a measure of viable cells.
Series [2] is described as follows: Tmax in ICR mouse at 25 mg/kg, po via gavage by LC-MS/MS analysis. It counts as ADME, organism-based. The following applies: in vivo.
The nature of series [3]: Volume of distribution at steady state in ICR mouse at 5 mg/kg, iv by LC-MS/MS analysis. The class given is ADME, organism-based. Conditions: in vivo, read-out: Vdss.
A short description of series [4]: Oral bioavailability in ICR mouse at 25 mg/kg via gavage by LC-MS/MS analysis. The class given is ADME, organism-based. Conditions: in vivo.
The nature of series [5]: Cmax in ICR mouse at 25 mg/kg, po via gavage by LC-MS/MS analysis. The class given is ADME, organism-based. Further details: dose 25 mg/kg, route oral. The following applies: in vivo.
Series [6] is described as follows: Half life in ICR mouse at 5 mg/kg, iv by LC-MS/MS analysis. It counts as ADME, organism-based. The following applies: in vivo.
Series [7] is described as follows: Clearance in ICR mouse at 5 mg/kg, iv by LC-MS/MS analysis. Conditions: in vivo. It counts as ADME, organism-based.
For series [8], the system named is Mus musculus. As to the kind of experiment: In vivo inhibition of 20S proteasome chymotrypsin-like activity in Balb/c mouse blood at 30 mg/kg, po measured at 2 to 24 hrs post dose using LLVY-AMC as substrate by fluorescence assay. The class given is functional, organism-based. An outline of the steps:
(§1)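 BALB/c mice dosed orally in 0.5% CMC-Na vehicle. Blood was sampled at 2 and 24 h after dosing for proteasome chymotrypsin-like activity.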

The test system of series [9] is Mus musculus. The experiment in a line: In vivo inhibition of 20S proteasome chymotrypsin-like activity in Balb/c mouse blood at 100 mg/kg, po measured at 2 to 24 hrs post dose using LLVY-AMC as substrate by fluorescence assay. It counts as functional, organism-based. The method, boiled down: as §1
Series [10] concerns the target T1, Proteasome Macropain subunit MB1 (Homo sapiens, UniProt P28074).
T1 sequence (P28074 whole entry): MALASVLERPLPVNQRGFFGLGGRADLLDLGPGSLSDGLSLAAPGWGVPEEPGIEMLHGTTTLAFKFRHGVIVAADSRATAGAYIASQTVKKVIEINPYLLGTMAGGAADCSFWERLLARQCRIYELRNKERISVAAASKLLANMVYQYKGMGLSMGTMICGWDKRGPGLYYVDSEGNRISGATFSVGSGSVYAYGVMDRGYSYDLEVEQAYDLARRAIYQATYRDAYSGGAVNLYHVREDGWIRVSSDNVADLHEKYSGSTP
As to the kind of experiment: Inhibition of human 20S proteasome chymotrypsin-like activity using Suc-Leu-Leu-Val-Tyr-AMC as substrate pretreated for 15 mins followed by substrate addition by fluorescence assay.

Series [11] in a line: AUC (0 to t) in ICR mouse at 5 mg/kg, iv after 1 hr by LC-MS/MS analysis. The class given is ADME, organism-based. Further details: time < 1 hr, dose 5 mg/kg, route intravenous. The following applies: in vivo.
A short description of series [12]: AUC (0 to t) in ICR mouse at 25 mg/kg, po via gavage after 1 hr by LC-MS/MS analysis. Further details: time < 1 hr, dose 25 mg/kg, route oral. The following applies: in vivo. It counts as ADME, organism-based.
In series [13] the test system is MM1.S. The experiment in a line: Antiproliferative activity against human MM1S cells after 72 hrs by MTS assay. The class given is functional, cell-based.
Series [14] deals with MV4-11. The experiment in a line: Antiproliferative activity against human MV4-11 cells after 72 hrs by MTS assay. It counts as functional, cell-based. The following applies: MV4-11, 72 h.
A short description of series [15]: Metabolic stability in mouse liver microsomes assessed as parent compound remaining at 100 uM after 5 mins by LC-MS/MS analysis. It counts as ADME, Microsome. Conditions: read-out: Stability.
A short description of series [16]: Efflux ratio of apparent permeability in human Caco2 cells measured at 90 mins time interval by LC-MS/MS analysis. Conditions: Caco-2. Background: Caco-2 monolayers are a common model of the intestinal barrier.
The nature of series [17]: Apparent permeability from basolateral to apical side in human Caco2 cells measured at 90 mins time interval by LC-MS/MS analysis. Conditions: Caco-2.
Series [18] can be described thus: Apparent permeability from apical to basolateral side in human Caco2 cells measured at 90 mins time interval by LC-MS/MS analysis. The following applies: Caco-2.
The nature of series [19]: AUC (0 to t) in ICR mouse at 30 mg/kg, po via gavage after 1 hr by LC-MS/MS analysis. It counts as ADME, organism-based. Further details: time < 1 hr, dose 30 mg/kg, route oral. The following applies: in vivo.
Series [20] is described as follows: Tmax in ICR mouse at 30 mg/kg, po via gavage by LC-MS/MS analysis. Conditions: in vivo. It counts as ADME, organism-based.
A short description of series [21]: Cmax in ICR mouse at 30 mg/kg, po via gavage by LC-MS/MS analysis. It counts as ADME, organism-based. Further details: dose 30 mg/kg, route oral. Conditions: in vivo.
Series [22] in a line: Metabolic stability in mouse liver microsomes assessed as parent compound remaining at 100 uM after 30 mins by LC-MS/MS analysis. It counts as ADME, Microsome. Conditions: read-out: Stability. An outline of the steps:
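After the microsomal incubation, the clear supernatant was analysed by ESI LC-MS. The read-out was the relative peak area of each parent compound.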
Background: Liver microsomes are vesicles of endoplasmic reticulum, rich in cytochrome P450 enzymes.

Consider `COC[C@@H]1NC(=O)c2ccccc2OCCCCCCOC[C@@H](C(=O)N[C@@H](Cc2ccccc2)C(=O)[C@@]2(C)CO2)NC1=O`, for which the IC50 in [1] was greater than 100 nM; in [10], 54 nM; in series [13] it was 58 nM; in series [14] it was 36 nM. Moreover, the Tmax in series [2] was 4.8 min. Also, the Vd in series [3] was found to be 0.62 L/kg. This compound also gave a bioavailability in series [4] of 2.15%. Moreover, the peak level in series [5] (Cmax) was 0.519 µg/mL. For the same compound, the half-life in series [6] is 9.6 min. In series [7], this compound registered a clearance of 4.03 L/h/kg. The inhibition entry in series [8] was “inactive”. In addition, the inhibition entry in [9] was “Active”. Besides, the AUC(0-t) at 1 h is 1.24 µg·h/mL in [11] and 0.133 µg·h/mL in series [12]. Further, in series [15], the remaining at 5 min, 100 µM was less than 5%.

For the compound `CC[C@H]1OC(=O)[C@H](C)[C@@H](O[C@H]2C[C@@](C)(OC)[C@@H](O)[C@H](C)O2)[C@H](C)[C@@H](O[C@@H]2O[C@H](C)C[C@H](N(C)C)[C@H]2O)[C@](C)(O)C[C@@H](C)C(=O)[C@H](C)[C@@H](O)[C@]1(C)O` [ERYTHROMYCIN], the efflux ratio at 1.5 h in series [16] is greater than 79.5. Moreover, the Papp B→A at 1.5 h in series [17] was 151 nm/s. Besides, in series [18], the apparent permeability from apical to basolateral (Papp A→B) at 1.5 h is less than 1.9 nm/s.

Regarding `COC[C@@H]1NC(=O)c2nccn2CCCCCCOC[C@@H](C(=O)N[C@@H](Cc2ccccc2)C(=O)[C@@]2(C)CO2)NC1=O`, the concentration for half-maximal inhibition (IC50) in series [1] came out at 3 nM; in series [10], 14 nM; in series [13], 1 nM; in [14], 3 nM. This compound had an exposure AUC(0-t) at 1 h in series [19] of 0.058 µg·h/mL. Also, in series [20], the Tmax was 13.2 min. Besides, in series [8], the inhibition entry is “Active”. This compound yielded a Cmax in series [21] of 0.092 µg/mL. Also, the remaining at 0.5 h, 100 µM in [22] was 92%.

Regarding `COCCc1ccc(OCC(O)CNC(C)C)cc1` (centres undefined) [METOPROLOL], the efflux ratio at 1.5 h in [16] is 0.74. Further, the Papp B→A at 1.5 h in series [17] was 259 nm/s. In series [18], the apparent permeability from apical to basolateral (Papp A→B) at 1.5 h was 352 nm/s.

With `COC[C@@H]1NC(=O)c2ccnn2CCCCCCOC[C@@H](C(=O)N[C@@H](Cc2ccccc2)C(=O)[C@@]2(C)CO2)NC1=O`, the IC50 in [1] is 2 nM; in [10], 16 nM; in series [13], 3 nM; in series [14], 2 nM. Besides, the time of peak concentration (Tmax) in series [2] was 4.8 min. Besides, in series [3], the Vd turned out to be 0.48 L/kg. Besides, the bioavailability in [4] stood at 3.72%. The Cmax in [5] came out at 0.325 µg/mL. Further, the half-life in series [6] worked out at 6 min. The compound also had a clearance in [7] of 6.42 L/h/kg. In addition, the inhibition entry in [8] is “Active”. In addition, the remaining at 0.5 h, 100 µM in [22] was 75%. Besides, the values for the AUC(0-t) at 1 h in series [11] and in [12] were 0.784 µg·h/mL and 0.141 µg·h/mL, respectively.
